Here are results for two compounds from ChEMBL document CHEMBL1137665, “Antistaphylococcal activity of CG400549, a new experimental FabI inhibitor, compared with that of other agents” (2007).

Converted amounts (≈) assume the structure as drawn.

Experiment [1] deals with Staphylococcus aureus. Put plainly: Antimicrobial activity against methicillin-susceptible Staphylococcus aureus by agar dilution CLSI method. It is filed as functional. In outline: (§1)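 CLSI agar dilution MIC against S. aureus clinical isolates. Calcium was added to the medium for daptomycin testing. Vancomycin plates were read after a full 24-h incubation.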
Experiment [2] concerns Staphylococcus aureus. Put plainly: Antimicrobial activity against methicillin-resistant Staphylococcus aureus by agar dilution CLSI method. Type of experiment: functional. In outline: as §1
(In general: Agar dilution tests growth on a series of plates holding different concentrations.)

For experiment [3], the system named is Staphylococcus aureus. Put plainly: Antimicrobial activity against community-acquired vancomycin-intermediate Staphylococcus aureus 504 by agar dilution CLSI method. Type of experiment: functional. The method, boiled down:
as §1

Experiment [4] relates to Staphylococcus aureus. Kind of experiment: Antimicrobial activity against vancomycin-resistant Staphylococcus aureus 509 Michigan by agar dilution CLSI method. It is filed as functional. The method, boiled down: (§2)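 Agar dilution MIC per CLSI methodology; calcium supplemented for daptomycin testing; vancomycin plates read after a full 24-h incubation.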
Experiment [5] concerns Staphylococcus aureus. Put plainly: Antimicrobial activity against vancomycin-resistant Staphylococcus aureus 510 Hershey by agar dilution CLSI method. Type of experiment: functional. The method, boiled down:
as §2

Experiment [6] concerns Staphylococcus aureus. Kind of experiment: Antimicrobial activity against vancomycin-intermediate Staphylococcus aureus 504 after 50 passages by multi-step resistance selection technique. It is filed as functional. In outline:
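Multistep selection: S. aureus strains (MSSA and MRSA, including VISA and VRSA) were passaged serially once daily in subinhibitory concentrations of each antimicrobial. Mutant and parent identities were confirmed by pulsed-field gel electrophoresis at the end of the study. Mutant MIC stability was checked after 10 daily subcultures on antibiotic-free media.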

Experiment [7] has as its system Staphylococcus aureus. Kind of experiment: Antimicrobial activity against vancomycin-intermediate Staphylococcus aureus 555 Hershey after 50 passages by multi-step resistance selection technique. Type of experiment: functional. In outline: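 Multistep selection: 10 S. aureus strains (8 MRSA incl. two VRSA, two VISA; 2 MSSA) serially passaged daily at subinhibitory concentrations of each antimicrobial; MICs of mutants retested and compared with parent; clone identity versus parent confirmed by pulsed-field gel electrophoresis at study end.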

The test system of experiment [8] is Staphylococcus aureus. Put plainly: Antimicrobial activity against methicillin-susceptible Staphylococcus aureus 540 after 50 passages by multi-step resistance selection technique.
Experiment [9] relates to Staphylococcus aureus. Kind of experiment: Antimicrobial activity against vancomycin-intermediate Staphylococcus aureus 504 after 22 passages with Linezolid measured after 10 times antibiotic-free subculture by multi-step resistance selection technique. It is filed as functional. The method, boiled down: (§3)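 Multistep-selected mutants (daily passage at subinhibitory drug levels) then subcultured 10 times daily on antibiotic-free medium; MIC redetermined afterwards and compared with the MIC recorded at the end of selection; clone identity to parent checked by pulsed-field gel electrophoresis.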

Experiment [10] deals with Staphylococcus aureus. Put plainly: Antimicrobial activity against vancomycin-resistant Staphylococcus aureus 509 Michigan after 14 passages with CG400549 measured after 10 antibiotic-free subculture by multi-step resistance selection technique. It is filed as functional. The method, boiled down: as §3
The test system of experiment [11] is Staphylococcus aureus. Kind of experiment: Antimicrobial activity against vancomycin-resistant Staphylococcus aureus 509 Michigan after 20 passages with daptomycin measured after 10 antibiotic-free subculture by multi-step resistance selection technique. Type of experiment: functional. The method, boiled down:
as §3

Experiment [12] concerns Staphylococcus aureus. Put plainly: Antimicrobial activity against vancomycin-resistant Staphylococcus aureus 509 Michigan after 28 passages with Linezolid measured after 10 antibiotic-free subculture by multi-step resistance selection technique. It is filed as functional. In outline:
as §3

Experiment [13] concerns Staphylococcus aureus. Put plainly: Antimicrobial activity against vancomycin-resistant Staphylococcus aureus 510 Hershey after 14 passages with CG400549 measured after 10 antibiotic-free subculture by multi-step resistance selection technique. Type of experiment: functional. The method, boiled down: as §3
Experiment [14] concerns Staphylococcus aureus. Kind of experiment: Antimicrobial activity against vancomycin-intermediate Staphylococcus aureus 555 Hershey by agar dilution CLSI method. It is filed as functional. In outline: as §2
The test system of experiment [15] is Staphylococcus aureus. Put plainly: Antimicrobial activity against panton-valentine leukocidin-positive community-acquired methicillin-resistant Staphylococcus aureus 490 after 50 passages by multi-step resistance selection technique.
Experiment [16] relates to Staphylococcus aureus. Put plainly: Antimicrobial activity against vancomycin-intermediate Staphylococcus aureus 555 Hershey after 14 passages with CG400549 measured after 10 antibiotic-free subculture by multi-step resistance selection technique. Type of experiment: functional. In outline:
as §3

For experiment [17], the system named is Staphylococcus aureus. Put plainly: microbe, parasite or virus in culture. The settings on record: 525.
For experiment [18], the system named is Staphylococcus aureus. Put plainly: microbe, parasite or virus in culture. The settings on record: 547.
Experiment [19] relates to Staphylococcus aureus. Kind of experiment: microbe, parasite or virus in culture. As to conditions: 543.
In experiment [20] the test system is Staphylococcus aureus. Kind of experiment: microbe, parasite or virus in culture. The settings on record: 481.

As usually defined, the MIC50 is an inhibitory concentration at the 50% level, which refers to growth in some studies and to a panel of isolates in others. A low value points to higher susceptibility. What is called MIC90 is an inhibitory concentration at the 90% level, which refers to growth in some studies and to a panel of isolates in others. Low values mean higher susceptibility, high ones lower susceptibility. On to `CC[C@H]1OC(=O)[C@H](C)[C@@H](O[C@H]2C[C@@](C)(OC)[C@@H](O)[C@H](C)O2)[C@H](C)[C@@H](O[C@@H]2O[C@H](C)C[C@H](N(C)C)[C@H]2O)[C@](C)(O)C[C@@H](C)CN(C)[C@H](C)[C@@H](O)[C@]1(C)O` [AZITHROMYCIN], for which, in the experiment with Staphylococcus aureus [1], the MIC50 was determined as 1 µg/mL (≈ 1.34 µM) and the MIC90 was greater than 64 µg/mL. In addition, the MIC50 with Staphylococcus aureus [2] is greater than 64 µg/mL.

On to `CN[C@H](CC(C)C)C(=O)N[C@H]1C(=O)N[C@@H](CC(N)=O)C(=O)N[C@H]2C(=O)N[C@H]3C(=O)N[C@H](C(=O)N[C@H](C(=O)O)c4cc(O)cc(O)c4-c4cc3ccc4O)[C@H](O)c3ccc(c(Cl)c3)Oc3cc2cc(c3O[C@@H]2O[C@H](CO)[C@@H](O)[C@H](O)[C@H]2O[C@H]2C[C@](C)(N)[C@H](O)[C@H](C)O2)Oc2ccc(cc2Cl)[C@H]1O` [VANCOMYCIN], for which the MIC50 against Staphylococcus aureus [1] and in the experiment with Staphylococcus aureus [2] was 1 µg/mL (≈ 0.69 µM) throughout. Moreover, the MIC90 in the experiment on Staphylococcus aureus [1] and in the experiment with Staphylococcus aureus [2] was 2 µg/mL (≈ 1.38 µM) throughout. The MIC was 8 µg/mL (≈ 5.52 µM) in the experiment with Staphylococcus aureus [3]; greater than 64 µg/mL against Staphylococcus aureus [4]; 64 µg/mL (≈ 44.2 µM) in the experiment with Staphylococcus aureus [5]; 8 µg/mL (≈ 5.52 µM) against Staphylococcus aureus [6]; 8 µg/mL (≈ 5.52 µM) in the experiment on Staphylococcus aureus [7]; 8 µg/mL (≈ 5.52 µM) against Staphylococcus aureus [8]. Moreover, the MIC in the experiment on Staphylococcus aureus [9] is 8 µg/mL (≈ 5.52 µM); with Staphylococcus aureus [10] it was 16 µg/mL (≈ 11 µM); in the experiment on Staphylococcus aureus [11], 32 µg/mL (≈ 22.1 µM); in the experiment with Staphylococcus aureus [12], greater than 64 µg/mL; in the experiment with Staphylococcus aureus [13], 16 µg/mL (≈ 11 µM); against Staphylococcus aureus [14] it was 8 µg/mL (≈ 5.52 µM). Moreover, the MIC in the experiment with Staphylococcus aureus [15], in the experiment on Staphylococcus aureus [16], in the experiment with Staphylococcus aureus [17], against Staphylococcus aureus [18], in the experiment on Staphylococcus aureus [19] and with Staphylococcus aureus [20] was 8 µg/mL (≈ 5.52 µM) throughout.
